Shown are actives, neighbours in structure and some others; about 2% of the full set was active somewhere.
GPR7 antagonist: GPR7 receptor antagonists, primary screen, cell-based, fluorescence, single concentration; Neuropeptides B/W receptor type 1 (Homo sapiens), P48145; GPR7-expressing cells, fluorescence antagonist assay; inhibition, % at 4.4 µM; 290,000 compounds, 1.1% hits; AID 1861, 2009; in the data active = inhibition above about 16%, passing the limit was not always enough;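 also: cells stimulated with the agonist NPW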
Target sequence (P48145 whole entry, looked up): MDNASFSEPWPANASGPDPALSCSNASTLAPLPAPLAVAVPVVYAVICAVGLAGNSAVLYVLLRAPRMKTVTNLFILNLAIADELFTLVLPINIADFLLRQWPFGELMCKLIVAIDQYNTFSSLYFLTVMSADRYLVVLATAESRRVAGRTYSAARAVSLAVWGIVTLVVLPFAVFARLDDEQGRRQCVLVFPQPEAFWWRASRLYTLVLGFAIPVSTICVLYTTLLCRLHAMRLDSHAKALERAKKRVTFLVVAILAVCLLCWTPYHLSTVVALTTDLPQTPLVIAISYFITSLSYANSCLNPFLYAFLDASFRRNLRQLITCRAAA
TRPML3 ag: human TRPML3 channel agonists, primary screen, cell-based, HEK293 TRPML3-YFP, Fluo-8 calcium fluorescence, 3 µM. Mucolipin-3 (Homo sapiens), Q8TDD5. 100% = the carbachol control signal. AID 1448, 2008. activation, % at 3 µM. 220,000 compounds, 0.29% hits;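 active = activation above its plate's cutoff, the mean activation of the plate's test wells plus 3 SD, cut at about 12% in these data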
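Material: HEK293 cells stably carrying human TRPML3-YFP; compound dosing: single dose, 3 µM final nominal compound, 0.3% DMSO final; incubation: 1-h 37 °C dye load, 5-s basal, 120-s post-compound reads; technique: Fluo-8 intracellular calcium fluorescence, excitation 470-495 nm, emission 515-575 nm; read-out basis: percent activation from peak-to-basal fluorescence ratio, scaled between DMSO and carbachol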
CRFR2-BP antag: antagonists of CRF-BP/CRF-R2 complex, primary screen, cell-based, HEK293, calcium dye fluorescence, uHTS; inhibition, % at 11.8 µM; CRF-induced calcium fluorescence; 350,000 compounds, 0.59% hits; AID 588475, 2011;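 active = inhibition of the ligand-induced calcium signal above about 50% at the single tested concentration, limit read from the data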
CRFBP-R2 agonist: agonists of CRF-BP/CRF-R2 complex, primary screen, cell-based, HEK293, calcium dye fluorescence, uHTS; CRF-binding protein / CRF receptor 2 complex (human); calcium dye fluorescence (FLIPR); percent of saturating CRF peptide response; activation, % at 13.2 µM; 350,000 compounds, 0.46% hits; AID 588473, 2011;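 active = activation of at least 50%, plus an integration ratio under a set limit after plate pattern correction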
TRPN1 ag: zebrafish TRPN1 channel agonists, primary screen, cell-based, HEK293, calcium fluorescence | activation, % at 3 µM | HEK293 zebrafish TRPN1-YFP, Fluo-8 calcium fluorescence; 100% = response to 87 µM carbachol | 220,000 compounds, 0.18% hits;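 active = activation above its plate's cutoff, the mean activation of test wells on that plate plus 3 SD, cut at about 19% in these data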
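Material: zebrafish TRPN1-YFP in HEK293 cells; Doses: single test compound dose, 3 µM nominal, 0.3% DMSO; Timing: dye loading 1 h at 37 °C, then 30 min room temperature; Technique: intracellular calcium fluorescence with Fluo-8; Benchmarks: high carbachol 87 µM, low DMSO alone.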
GPR7 antag cf: GPR7 receptor antagonists, confirmation, cell-based, fluorescence, single concentration; shares compounds with GPR7 antagonist; GPR7-expressing cells, calcium fluorescence antagonist mode; inhibition, % at 4.4 µM; 2,400 compounds, 52% hits; in the data active = inhibition above about 24%;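 also: stimulated with the GPR7 agonist NPW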
MCHR1 antag: MCHR1 antagonists in cells, counter-screen for GPR7 antagonist project, cell-based, fluorescence, human | shares compounds with GPR7 antagonist | MCHR1-expressing cells, fluorescence antagonist assay | inhibition, % at 4.4 µM | 2,400 compounds, 62% hits | AID 2148, 2009; in the data active = inhibition above about 22%
Of the large screens only hits and unclear results are named; the others gave an inactive call (follow-up assays come after a bar, where shown).

CC1CCCCC12NC(=O)N(CC(=O)N1CCN(S(=O)(=O)c3ccc4c(c3)CCC4)CC1)C2=O (configuration not stated)	none (no result: GPR7 antagonist, TRPML3 ag, TRPN1 ag)
Cc1c(Cl)cc(C(C)C)c(O)c1CN1CCOCC1	none (no result: GPR7 antagonist, TRPML3 ag, TRPN1 ag)
O=C(COc1ccc2c(c1)oc(=O)c1ccccc12)NC(Cc1ccc(Cl)cc1)C(=O)O (configuration not stated)	none (no result: TRPML3 ag, TRPN1 ag)
Cc1occc1C(=O)N/N=C/c1c(O)ccc2ccccc12	none (no result: TRPML3 ag, TRPN1 ag)
COc1ccccc1N1CCN(C(=O)Nc2ccc([N+](=O)[O-])cc2)CC1	none
Cn1cccc1C(=O)NCCc1ccccc1	none (no result: TRPML3 ag, TRPN1 ag)
CN1N=C(C(=O)N2CCc3c([nH]c4ccccc34)C2c2ccccc2Cl)CCC1=O (configuration not stated)	none
Cc1ccc(S(=O)(=O)N2[C@@H](c3cccc(C)c3)C(C(=O)O)=C[C@H]2CC2CCCC2)cc1	none (no result: GPR7 antagonist, TRPML3 ag, TRPN1 ag)
CC(C)Cc1cc(C(=O)N2CCCC(CO)(Cc3ccc(F)cc3F)C2)n[nH]1 (configuration not stated)	none (no result: GPR7 antagonist, TRPML3 ag, TRPN1 ag) | MCHR1 antag inactive
c1ccc(-c2ccc(OCCCNC3CCCC3)cc2)cc1	GPR7 antagonist 21 | GPR7 antag cf inactive | MCHR1 antag inactive
CCC(=O)N1CCN(c2ccccc2NC(=O)COc2ccc(C(C)C)cc2)CC1	GPR7 antagonist 26.6 (no result: TRPML3 ag, TRPN1 ag) | GPR7 antag cf inactive | MCHR1 antag inactive
O=C(CSC1=NS(=O)(=O)c2cc(Cl)ccc2N1)Nc1ccccc1C(F)(F)F	none (no result: GPR7 antagonist, TRPML3 ag, TRPN1 ag)
COc1ccc(-c2ccc(CN3C(C(C)C)C(=O)N(Cc4cn(CC5CCCCC5)nn4)CCS3(=O)=O)cc2)cc1OC (configuration not stated)	none (no result: GPR7 antagonist, TRPML3 ag, TRPN1 ag)
S=C(Nc1ccc(Cl)c(Cl)c1)NC1CCN(Cc2ccccc2)CC1	GPR7 antagonist 33 | GPR7 antag cf 70 | MCHR1 antag 94
COc1ccc(NS(=O)(=O)c2ccc(NC(=O)CCNS(=O)(=O)c3ccc(C)cc3)cc2)cc1	GPR7 antagonist 27 | GPR7 antag cf 61 | MCHR1 antag 50
CCN(c1cccc(C)c1)S(=O)(=O)c1ccc2c(c1)oc(=O)n2C	none (no result: TRPML3 ag, TRPN1 ag)
CC(C)Cc1ccc(C(C)C(=O)Nc2cccnc2)cc1 (configuration not stated)	GPR7 antagonist 54.5, CRFBP-R2 agonist 62.3 (no result: TRPML3 ag, TRPN1 ag) | GPR7 antag cf 46.4 | MCHR1 antag 68.3
O=[N+]([O-])c1ccc(CN2CCC(Cc3ccccc3)CC2)cc1	GPR7 antagonist 26.1 (no result: TRPML3 ag, TRPN1 ag) | GPR7 antag cf inactive | MCHR1 antag 32.9
O=C(Nc1cccc(Cl)c1)c1cc(S(=O)(=O)NCCc2ccc(Cl)cc2)ccc1F	GPR7 antagonist 21 | GPR7 antag cf inactive | MCHR1 antag 43
O=C(NCC(=O)N1CCN(c2ccccc2O)CC1)c1ccccc1	none (no result: TRPML3 ag, TRPN1 ag)
CCc1ccc(C2CC(c3ccccc3Cl)Nc3nc(N)nn32)cc1 (configuration not stated)	GPR7 antagonist 30.3 | GPR7 antag cf 42.3 | MCHR1 antag inactive
Cc1ccc(NC(=O)/C(C#N)=N/Nc2ccc(C(=O)O)cc2)c(C)c1	none
CCOC(=O)COc1c(Cl)cc(C2NC(=S)NC(c3ccccc3)=C2C(C)=O)cc1OC (configuration not stated)	GPR7 antagonist 24 | GPR7 antag cf 28 | MCHR1 antag inactive
COc1ccc(C(CNC(=O)C(C)c2ccc3cc(OC)ccc3c2)N(C)C)cc1 (configuration not stated)	none (no result: TRPML3 ag, TRPN1 ag)
COc1cccc(C2CC(c3ccc(Cl)cc3Cl)n3nc(N)nc3N2)c1 (configuration not stated)	GPR7 antagonist 26.9 | GPR7 antag cf inactive | MCHR1 antag inactive
OC(COCc1ccc(Cl)cc1)CN1CCN(CC(O)COCc2ccc(Cl)cc2)CC1 (configuration not stated)	GPR7 antagonist 25.8 | GPR7 antag cf 68.0 | MCHR1 antag 72.6
O=C(Nc1ccc(N2CCN(C(=O)c3ccco3)CC2)c(Cl)c1)c1c(F)c(F)c(F)c(F)c1F	GPR7 antagonist 30 | GPR7 antag cf inactive | MCHR1 antag 78

Screening results (PubChem BioAssay)
